Data published in PMC3698760 (Journal of the American Heart Association: Cardiovascular …, 2013).
“Also recorded” adds a separate entry of the source.

How the values were obtained:
RAW264 macrophages = experiment: Ex vivo cholesterol efflux mediated by plasma HDL of treated mice; assay type: in vivo; conditions: high-dose 50 mg/kg, 16 weeks; apoB-depleted plasma, 8Br-cAMP-treated RAW264 macrophages
Method in brief: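 Plasma collected after 16 weeks of i.p. treatment of high-fat-fed apoE−/− mice. ApoB-depleted plasma served as acceptor for ³H-cholesterol-labelled RAW264 macrophages. Macrophages were pretreated with 0.3 mmol/L 8Br-cAMP and kept in serum-free medium with 0.2% BSA.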

A172 human glioblastoma = experiment: Cellular cholesterol efflux in A172 human cells; assay type: cell-based; conditions: 4 hours
Method in brief: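 A172 human glioblastoma cells were grown in DMEM with 10% FBS and antibiotics, then labelled with ³H‑cholesterol. Efflux ran in serum‑free medium with 0.2% BSA, 5 μmol/L T0901317 and 5 μmol/L 9‑cis‑retinoic acid, with or without 10 μmol/L probucol. Acceptor was human apoA‑I or test peptide at 20 μg/mL, or a molar dose series, for 4 h. n=4–5; mean±SD.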

ABCA1 [1] = target: T1, ABCA1 (Homo sapiens, UniProt O95477); experiment: Probucol-inhibitable, ABCA1-specific cholesterol efflux in A172 cells; assay type: cell-based; conditions: probucol 10 μmol/L
Method in brief: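 A172 glioblastoma cells, labelled with ³H-cholesterol, were held in serum-free 0.2% BSA medium with 5 μmol/L T0901317 and 5 μmol/L 9-cis-retinoic acid. Cells were exposed for 4 h to 20 μg/mL acceptor, with or without 10 μmol/L probucol. ABCA1-dependent efflux was taken as the probucol-inhibitable fraction.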

[2] = Size analysis of HDL interacting with FAMP; conditions: human HDL 2.22 mg/mL, 60 minutes at 37°C; 50, 250, 500 μg/mL FAMP5
Method in brief: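 Human HDL, adjusted to 2.22 mg/mL in saline containing 0.1% EDTA (pH 7.4), was incubated with 50, 250 or 500 μg/mL test peptide for 60 min at 37°C. Samples were run on nondenaturing 5–20% gradient polyacrylamide gel in Tris-glycine (pH 7.5) for 3 h at 20 mA on ice, then stained with Coomassie R-250.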

[3] = test system: monocyte chemoattractant protein‐1 (MCP‐1); experiment: Plasma MCP-1 by ELISA; assay type: in vivo; conditions: high dose (50 mg/kg), 16 weeks, apoE−/− mice
Method in brief: (§1)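 Overnight-fasted plasma collected from high-fat-fed apoE−/− mice after 16 weeks of i.p. dosing 3 times weekly (10 or 50 mg/kg per day, or scrambled peptide). High-sensitivity CRP and MCP-1 were quantified with commercial ELISA kits.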

[4] = test system: mouse peritoneal macrophages; experiment: Cellular cholesterol efflux in mouse peritoneal macrophages; assay type: cell-based; conditions: 20 μg/mL, 4 hours, n=4 to 5
Method in brief: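 Peritoneal macrophages taken from mice injected i.p. with 2 mL 2.9% thioglycollate 90 h earlier, and selected as cells adherent after 2 h. Cells were labelled with ³H-cholesterol and kept in serum-free medium with 0.2% BSA. Efflux to 20 μg/mL acceptor was measured over 4 h.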

C‐reactive protein (CRP) = experiment: Plasma high-sensitive CRP by ELISA; assay type: in vivo; conditions: low (10 mg/kg) and high (50 mg/kg) doses, 16 weeks, apoE−/− mice
Method in brief: as §1

apoE‐deficient mice [5] = experiment: Plasma lipid profiles by enzymatic assay, 16-week treatment; assay type: in vivo; conditions: 16 weeks; for HDL Cholesterol / Total Cholesterol / Triglyceride: 3 times a week, high-fat-fed apoE-deficient mice, mean±SD
Method in brief: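 Overnight-fasting plasma taken after 16 weeks from 19 of 23 high-fat-fed apoE−/− mice. Dosing was i.p. 3 times weekly with scrambled peptide or test peptide at 10 or 50 mg/kg per day. Total cholesterol, triglyceride and HDL cholesterol were measured by enzymatic assay; mean±SD.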

ABCA1 [6] = target: T1, ABCA1; experiment: Cholesterol efflux in CHO-ldlA7 cells transfected with human ABCA1 cDNA; assay type: cell-based; conditions: 20 μg/mL, 4 hours, n=6
Method in brief: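 CHO-ldlA7 cells seeded at 80–90% confluence were transiently transfected (Lipofectamine 2000) with human ABCA1 cDNA in pcDNA3.1 or with empty vector (mock). Cells were labelled with ³H-cholesterol in serum-free medium with 0.2% BSA. Efflux over 4 h was measured with or without 20 μg/mL human apoA-I or test peptide; n=6.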

apoE‐deficient mice [7] = experiment: Plasma lipoprotein profiles analyzed by HPLC, 16-week treatment; assay type: in vivo; conditions: 3 times a week, 16 weeks
Method in brief: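 Plasma from apoE−/− mice after 16-week i.p. dosing (3 times weekly) was separated by HPLC into 20 particle-size subfractions. Each subfraction was assayed enzymatically for total cholesterol, free cholesterol, triglycerides and phospholipids; mean±SD.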

human erythrocytes = experiment: Hemolysis assay; assay type: cell-based; conditions: 1% human erythrocytes in PBS, 10 minutes at 37°C; up to 1.0 mg/mL; OD 540 nm
Method in brief: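 Erythrocytes from EDTA blood of 4 human donors, washed 3 times in PBS to remove plasma and buffy coat. A 1% suspension in PBS was incubated with or without test peptide for 10 min at 37°C. Hemoglobin in the supernatant was read at 540 nm and expressed as percentage of Triton X-100 lysis; mean±SD.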

[8] = high-dose 50 mg/kg per day i.p., n=7
[9] = low-dose 10 mg/kg per day i.p., n=5
[10] = high-dose 50 mg/kg per day i.p., n=7, mean±SD
[11] = low-dose 10 mg/kg per day i.p., n=5, mean±SD

T1 sequence (O95477 whole entry): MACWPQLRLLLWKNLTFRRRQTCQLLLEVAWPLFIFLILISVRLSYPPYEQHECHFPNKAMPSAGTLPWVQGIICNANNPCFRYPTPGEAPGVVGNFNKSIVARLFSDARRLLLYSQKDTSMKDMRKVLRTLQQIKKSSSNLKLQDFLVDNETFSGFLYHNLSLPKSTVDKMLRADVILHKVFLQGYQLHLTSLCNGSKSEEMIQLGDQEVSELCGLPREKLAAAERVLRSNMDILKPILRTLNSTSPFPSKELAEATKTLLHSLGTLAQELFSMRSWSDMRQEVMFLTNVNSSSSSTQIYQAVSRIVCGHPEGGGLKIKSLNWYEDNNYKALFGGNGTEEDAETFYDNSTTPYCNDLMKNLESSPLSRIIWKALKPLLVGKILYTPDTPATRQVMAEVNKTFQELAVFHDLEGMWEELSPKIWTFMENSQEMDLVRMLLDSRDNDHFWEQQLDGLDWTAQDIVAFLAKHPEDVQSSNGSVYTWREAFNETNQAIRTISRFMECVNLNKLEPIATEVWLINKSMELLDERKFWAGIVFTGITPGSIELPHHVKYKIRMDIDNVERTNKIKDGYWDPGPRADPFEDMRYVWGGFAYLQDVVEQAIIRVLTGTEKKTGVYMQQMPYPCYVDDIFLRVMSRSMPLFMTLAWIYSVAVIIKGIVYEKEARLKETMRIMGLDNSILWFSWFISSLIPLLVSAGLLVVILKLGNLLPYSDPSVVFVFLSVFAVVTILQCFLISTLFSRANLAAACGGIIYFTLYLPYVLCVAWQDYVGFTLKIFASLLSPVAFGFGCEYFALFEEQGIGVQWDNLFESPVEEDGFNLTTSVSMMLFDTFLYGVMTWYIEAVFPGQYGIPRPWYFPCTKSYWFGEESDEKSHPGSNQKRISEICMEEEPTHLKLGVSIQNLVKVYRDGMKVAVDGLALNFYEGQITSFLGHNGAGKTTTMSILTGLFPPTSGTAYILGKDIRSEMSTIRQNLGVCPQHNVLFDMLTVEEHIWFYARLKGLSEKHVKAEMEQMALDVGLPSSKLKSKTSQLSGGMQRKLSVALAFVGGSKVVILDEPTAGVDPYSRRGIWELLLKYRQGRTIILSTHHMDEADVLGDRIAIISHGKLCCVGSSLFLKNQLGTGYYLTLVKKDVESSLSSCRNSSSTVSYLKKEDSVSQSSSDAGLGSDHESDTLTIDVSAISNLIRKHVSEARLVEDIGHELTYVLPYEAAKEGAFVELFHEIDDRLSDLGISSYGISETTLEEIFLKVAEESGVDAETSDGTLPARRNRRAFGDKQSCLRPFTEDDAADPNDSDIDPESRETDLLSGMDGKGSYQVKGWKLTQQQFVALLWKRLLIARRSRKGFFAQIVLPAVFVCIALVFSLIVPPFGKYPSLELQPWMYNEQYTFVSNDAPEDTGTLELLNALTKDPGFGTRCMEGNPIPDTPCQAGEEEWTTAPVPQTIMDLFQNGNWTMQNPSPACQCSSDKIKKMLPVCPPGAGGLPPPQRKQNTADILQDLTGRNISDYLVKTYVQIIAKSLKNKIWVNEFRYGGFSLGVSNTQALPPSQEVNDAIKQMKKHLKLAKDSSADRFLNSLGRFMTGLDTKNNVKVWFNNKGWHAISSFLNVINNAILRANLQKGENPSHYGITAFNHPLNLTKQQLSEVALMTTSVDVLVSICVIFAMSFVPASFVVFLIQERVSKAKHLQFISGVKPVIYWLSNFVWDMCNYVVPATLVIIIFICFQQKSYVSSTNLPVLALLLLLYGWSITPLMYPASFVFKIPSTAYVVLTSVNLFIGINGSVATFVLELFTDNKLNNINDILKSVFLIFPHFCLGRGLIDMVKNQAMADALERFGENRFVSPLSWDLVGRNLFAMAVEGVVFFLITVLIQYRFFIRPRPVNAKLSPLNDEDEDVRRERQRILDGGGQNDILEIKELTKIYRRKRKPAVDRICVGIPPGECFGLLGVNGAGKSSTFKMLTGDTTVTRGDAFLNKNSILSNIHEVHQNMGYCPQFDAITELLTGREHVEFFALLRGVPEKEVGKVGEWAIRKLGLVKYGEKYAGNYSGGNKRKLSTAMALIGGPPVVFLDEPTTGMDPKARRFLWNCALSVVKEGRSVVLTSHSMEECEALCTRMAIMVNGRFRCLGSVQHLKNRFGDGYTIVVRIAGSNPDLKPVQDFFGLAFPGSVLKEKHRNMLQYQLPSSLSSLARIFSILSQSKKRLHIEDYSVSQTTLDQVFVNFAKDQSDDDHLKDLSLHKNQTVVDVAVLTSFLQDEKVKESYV

cholesterol efflux after transient transfection with ABCA1 cDNA vs mock (ABCA1 [6]): significantly upregulated
Substance: H-ALEHLFTLYEKALKALEDLLKKLL-OH [FAMP5]
ex vivo cholesterol efflux mediated by HDL of treated mice (RAW264 macrophages): significant increase
dose dependence of cholesterol efflux on a molar basis (A172 human glioblastoma; A172 cells, presence or absence of 5 μmol/L T0901317 or 9-cis-retinoic acid, n=4): dose‐dependent induction of cholesterol efflux with saturation effects
cellular cholesterol efflux: differences of terminal end modifications (A172 human glioblastoma; A172 cells, 20 μg/mL, n=5): no influence by the modification of terminal ends
effect of ABCA1 inactivation (probucol) on peptide-mediated cholesterol efflux (A172 human glioblastoma; probucol 10 μmol/L, 20 μg/mL): drastically inhibited; also recorded: not completely abolished
percentage of probucol‐inhibitable, ABCA1‐specific cholesterol efflux (ABCA1 [1]): significantly higher than that in L‐4F; also recorded: significantly lower than human apoA‐I
HDL particle size on polyacrylamide gel electrophoresis [2]: generated pre‐β1 HDL‐like small particles
plasma MCP‐1 levels [3]: significantly reduced
cholesterol efflux [4]: induced cholesterol efflux significantly more than human apoA‐I
plasma high‐sensitive CRP levels (C‐reactive protein (CRP)): equally suppressed
HDL Cholesterol (apoE‐deficient mice [5]; [8]): 12.6 ± 3.7 mg/dL
Total Cholesterol (apoE‐deficient mice [5]; [8]): 1439.5 ± 271.5 mg/dL
Triglyceride (apoE‐deficient mice [5]; [8]): 102.7 ± 18.3 mg/dL
effect on plasma total cholesterol, triglyceride, and HDL cholesterol levels (apoE‐deficient mice [5]; low and high doses, enzymatic assay): no significant effects
HDL Cholesterol (apoE‐deficient mice [5]; [9]): 16.6 ± 4.8 mg/dL
Total Cholesterol (apoE‐deficient mice [5]; [9]): 1532.8 ± 589.6 mg/dL
Triglyceride (apoE‐deficient mice [5]; [9]): 120.0 ± 41.6 mg/dL
Cholesterol, CM (>80 nm) (apoE‐deficient mice [7]; [10]): 173.4 ± 24.0 mg/dL
Cholesterol, HDL (8 to 16 nm) (apoE‐deficient mice [7]; [10]): 20.3 ± 3.1 mg/dL
Cholesterol, LDL (16 to 30 nm) (apoE‐deficient mice [7]; [10]): 157.9 ± 32.1 mg/dL
Cholesterol, VLDL (30 to 80 nm) (apoE‐deficient mice [7]; [10]): 509.1 ± 73.8 mg/dL
Free cholesterol, CM (>80 nm) (apoE‐deficient mice [7]; [10]): 76.6 ± 13.7 mg/dL
Free cholesterol, HDL (8 to 16 nm) (apoE‐deficient mice [7]; [10]): 10.0 ± 1.1 mg/dL
Free cholesterol, LDL (16 to 30 nm) (apoE‐deficient mice [7]; [10]): 75.0 ± 14.1 mg/dL
Free cholesterol, VLDL (30 to 80 nm) (apoE‐deficient mice [7]; [10]): 213.8 ± 33.7 mg/dL
Phospholipids, CM (>80 nm) (apoE‐deficient mice [7]; [10]): 84.3 ± 14.2 mg/dL
Phospholipids, HDL (8 to 16 nm) (apoE‐deficient mice [7]; [10]): 23.1 ± 5.2 mg/dL
Phospholipids, LDL (16 to 30 nm) (apoE‐deficient mice [7]; [10]): 110.6 ± 26.5 mg/dL
Phospholipids, VLDL (30 to 80 nm) (apoE‐deficient mice [7]; [10]): 259.9 ± 44.9 mg/dL
Triglyceride, CM (>80 nm) (apoE‐deficient mice [7]; [10]): 22.1 ± 6.6 mg/dL
Triglyceride, HDL (8 to 16 nm) (apoE‐deficient mice [7]; [10]): 3.7 ± 1.3 mg/dL
Triglyceride, LDL (16 to 30 nm) (apoE‐deficient mice [7]; [10]): 10.4 ± 2.2 mg/dL
Triglyceride, VLDL (30 to 80 nm) (apoE‐deficient mice [7]; [10]): 35.8 ± 9.7 mg/dL
Cholesterol, CM (>80 nm) (apoE‐deficient mice [7]; [11]): 175.4 ± 40.4 mg/dL
Cholesterol, HDL (8 to 16 nm) (apoE‐deficient mice [7]; [11]): 22.0 ± 3.7 mg/dL
Cholesterol, LDL (16 to 30 nm) (apoE‐deficient mice [7]; [11]): 133.1 ± 16.1 mg/dL
Cholesterol, VLDL (30 to 80 nm) (apoE‐deficient mice [7]; [11]): 529.9 ± 135.3 mg/dL
Free cholesterol, CM (>80 nm) (apoE‐deficient mice [7]; [11]): 70.7 ± 14.4 mg/dL
Free cholesterol, HDL (8 to 16 nm) (apoE‐deficient mice [7]; [11]): 9.1 ± 0.6 mg/dL
Free cholesterol, LDL (16 to 30 nm) (apoE‐deficient mice [7]; [11]): 65.6 ± 6.0 mg/dL
Free cholesterol, VLDL (30 to 80 nm) (apoE‐deficient mice [7]; [11]): 220.1 ± 49.0 mg/dL
Phospholipids, CM (>80 nm) (apoE‐deficient mice [7]; [11]): 78.4 ± 15.3 mg/dL
Phospholipids, HDL (8 to 16 nm) (apoE‐deficient mice [7]; [11]): 29.1 ± 4.9 mg/dL
Phospholipids, LDL (16 to 30 nm) (apoE‐deficient mice [7]; [11]): 94.4 ± 10.4 mg/dL
Phospholipids, VLDL (30 to 80 nm) (apoE‐deficient mice [7]; [11]): 263.8 ± 53.4 mg/dL
Triglyceride, CM (>80 nm) (apoE‐deficient mice [7]; [11]): 26.1 ± 16.8 mg/dL
Triglyceride, HDL (8 to 16 nm) (apoE‐deficient mice [7]; [11]): 2.9 ± 1.2 mg/dL
Triglyceride, LDL (16 to 30 nm) (apoE‐deficient mice [7]; [11]): 9.5 ± 2.3 mg/dL
Triglyceride, VLDL (30 to 80 nm) (apoE‐deficient mice [7]; [11]): 38.1 ± 19.4 mg/dL
red cell hemolysis (percentage of the Triton X‐100 lysis) (human erythrocytes): only limited effects
